# MPTP inh: mitochondrial permeability transition pore inhibitors, primary screen, biochemical, isolated mouse mitochondria, absorbance | Ca2+ swelling absorbance, 30 min | inhibition, % at 10 µM | 360,000 compounds, 1.4% hits | AID 602449, 2012;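 active means inhibition of 50% or more, scaled per plate between neutral and stimulator controls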;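 further: 0% = DMSO wells given calcium and 100% = 1 mM EGTA wells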
# CHOP inh: inhibitors of CHOP promoter induction, primary screen, cell-based, unfolded protein response, luciferase reporter. CHO-K1 CHOP-promoter luciferase, tunicamycin-induced, 15-18 h. inhibition, % at 10 µM. 220,000 compounds, 3.8% hits. AID 2732, 2010;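 active means compounds that reduced the stress-induced luciferase reporter signal by more than about 70% of percent inhibition, limit read from the data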;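 further: 0% = tunicamycin plus vehicle and 100% = wells without tunicamycin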
# UPR XBP1 act: activators of adaptive XBP1 UPR arm, primary screen, cell-based, CHO-XBP1 luciferase reporter, luminescence, uHTS; 330,000 compounds, 0.33% hits; AID 463104, 2010; IRE1-XBP1 UPR activation; percent of tunicamycin response, DMSO as zero; activation, % at 20 µM;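 active means versus positive control, 20 µM dose yields 30% or more activation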;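 further: 100% = tunicamycin at 10 µg/mL and 0% = DMSO only wells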
#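 Material: CHO-XBP1 cells stably carrying IRE1-XBP1-driven luciferase reporter / Amount: 1000 cells per well / Compound: 20 µM, 1% DMSO / Times: 6 h treatment, 37 °C / Detection: luciferase luminescence / Measure: % activation of reporter signal versus tunicamycin and DMSO controls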
# UPR CHOP act: activators of apoptotic CHOP UPR arm, primary screen, cell-based, CHO-CHOP luciferase reporter, luminescence, uHTS | UPR activation; percent of tunicamycin response over DMSO baseline | activation, % at 10 µM | 330,000 compounds, 0.34% hits;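 active means at 10 µM dose, activation of 40% or more, normalized to positive control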;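 further: 100% = tunicamycin at 10 µg/mL and 0% = DMSO alone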
#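 Material: CHO-CHOP cells, stable luciferase reporter of PERK-eIF2a-CHOP signalling; quantity: 500 reporter cells seeded per well; buffer or medium: F12 medium containing 10% fetal bovine serum; compound: one dose, 10 µM in 0.5% DMSO; incubation: 6 h compound treatment, 37 °C; measured by: Steady-Glo luciferase luminescence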
# NR3A LBD binder: binders of NR3A ligand-binding domain, primary screen, biophysical, differential scanning fluorimetry, uHTS | Glutamate receptor ionotropic, NMDA 3A (GRIN3A) ligand-binding domain | NR3A LBD differential scanning fluorimetry, Tm shift; 0% = protein alone, 100% = glycine-bound protein | Tm shift relative to glycine control, % at 25 µM | 340,000 compounds, 2.5% hits | AID 1259313, 2017;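 active means melting temperature shift of at least 10% of the positive control shift, at one fixed dose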
# aDG glyco up: activators of alpha-DG glycosylation, primary screen, uHTS, Pro5-aDG cells, AlphaScreen; alpha-DG glycosylation AlphaScreen (IIH6); 0% Pro5, 100% B10-LARGE cell signal; 360,000 compounds, 0.22% hits; activation, % at 10 µM;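 active means activation of at least 8% versus controls, or a plate z-score of at least 8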;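 further: Pro5 are CHO cells carrying HIG-tagged alpha-DG that lacks glycosylation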
# MPTP counter: fluorescence retest of MPTP screen hits in isolated mitochondria, single concentration. inhibition, % at 10 µM. 5,000 compounds, 78% hits. shares compounds with MPTP inh. membrane potential, Rhodamine 123 fluorescence; in the data active means inhibition above about 22%;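 further: 0% = DMSO vehicle and 100% = positive control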
# MPTP abs DR: mitochondrial permeability transition pore inhibitors, dose response, biochemical, absorbance, uHTS hits; shares compounds with MPTP inh; isolated mitochondria swelling; IC50, µM; 780 compounds, 58% hits; AID 651561, 2012; in the data active means IC50 below about 20 µM
# MPTP counter DR: fluorescent counter-screen in isolated mitochondria, dose response, counter-screen for MPTP inhibitor project, biochemical, fluorescence, uHTS hits; shares compounds with MPTP inh; isolated mitochondria counterscreen, fluorescence read-out; IC50, µM; 780 compounds, 49% hits; AID 651564, 2012; in the data active means IC50 below about 80 µM
# An asterisk follows results filed as active; i = inactive; nt = not tested or not shown. Hits are enriched below; roughly 5.6% of the tested compounds scored in any of these assays.
SMILES,MPTP inh,CHOP inh,UPR XBP1 act,UPR CHOP act,NR3A LBD binder,aDG glyco up,MPTP counter,others
CCN1C(=O)CC(C(=O)Nc2ccc(F)cc2)SC1=Nc1ccc2c(c1)OCO2 (stereo unspecified),-2.7,20.9,-5.3,-3.3,-7.1,0.1,nt,
COc1cc(-c2nc(-c3ccccc3)c(-c3ccc(F)cc3)[nH]2)cc2c1OCO2,88.8*,70.3*,-0.1,0.6,9.0,1.6,62.8*,
COc1ccc(-c2cc(C(F)(F)F)nc(SCC(N)=O)n2)cc1,-0.2,19.1,-2.1,-0.8,-2.5,-0.1,nt,
COc1ccc(C(=O)/C(C#N)=N/Nc2cccc([N+](=O)[O-])c2)cc1,94.5*,15.5,nt,nt,10.1*,0.2,80.7*,
CCCCC(CC)Cn1c(O)c(/C=C2\C=NN=C2c2ccccc2)sc1=S (stereo unspecified),54.9*,-5.1,-1.4,4.9,21.3*,-0.8,-2.5,MPTP abs DR=16.5*;MPTP counter DR=>80
NS(=O)(=O)c1cccc(NS(=O)(=O)c2ccc(/C=C/C(=O)OCC(=O)c3ccc(Br)cc3)cc2)c1,0.6,7.2,-2.5,3.1,-0.6,-0.1,nt,
CC(C)(C)S(=O)(=O)N1C[C@@H]2C(=CC[C@H]3C(=O)N(c4ccccc4)C(=O)[C@@H]23)[C@@H]1CCO,-1.1,nt,nt,nt,-3.4,0.3,nt,
Cc1cc(S(=O)(=O)NCc2ccncc2)c(C)cc1Br,59.6*,nt,-4.5,5.4,-2.5,3.7,88.4*,
CC(=O)c1ccccc1C(=O)N1CCC(n2nccc2NC(=O)C2CC2)CC1,-1.0,nt,-1.6,0.4,1.0,0.5,nt,
CS(=O)(=O)Nc1ccccc1-c1ccc2nccn2c1,0.1,nt,nt,nt,nt,-0.3,nt,
CCN1CCN(c2ccc(S(=O)(=O)N3CCCCC3)cc2NC(=O)/C=C/c2ccc(F)cc2)CC1,78.2*,nt,-3.5,4.1,0.6,2.8,-17.8,MPTP abs DR=i
O=C(Nc1ccc(Br)cc1)c1ccc(F)c(S(=O)(=O)NCc2cccs2)c1,96.8*,93.0*,-0.6,3.7,18.4*,3.9,93.6*,
C/C(=N\N=C(N)N)c1cccc(Cl)c1,55.2*,5.4,-1.1,-1.4,-2.7,0.2,6.5,MPTP abs DR=15.6*;MPTP counter DR=67.8*
CCOc1cc(S(=O)(=O)NCc2ccncc2)ccc1Cl,100.3*,57.7,-1.2,4.2,0.0,7.0,100.9*,
Cc1ccc(NC(=O)CSc2nc(=O)n(CCCN3CCOCC3)c3c2CCCC3)cc1,-0.9,nt,2.2,2.1,1.9,-0.1,nt,
Cc1nc(C(=O)Nc2ccccc2Cl)cc2c1[nH]c1ccccc12,54.6*,51.0,2.2,4.1,1.0,-0.5,10.8,MPTP abs DR=>100;MPTP counter DR=>80
CCc1ccc(-c2cc3c(=O)n(CC(=O)NCCCN4CCC(Cc5ccccc5)CC4)nc(C)n3n2)cc1,98.0*,nt,0.1,31.1,2.0,-0.6,-2.9,MPTP abs DR=2.96*;MPTP counter DR=>80
O=C(COc1ccccc1/C=C1\SC(=S)NC1=O)Nc1ccc(F)cc1,61.0*,nt,-1.4,-0.1,13.7*,-0.3,77.6*,
COc1ccc(CCNC(=O)CCS(=O)(=O)c2ccc3c(c2)CCN3C(C)=O)cc1OC,-2.0,-8.5,0.1,-2.4,-0.4,-0.3,nt,
Cc1ccc(C(=O)C2CC2)cc1C,1.0,nt,nt,nt,-0.2,0.0,nt,
CN1C(=S)SC(N(O)C(=O)Nc2ccc(Cl)c(Cl)c2)C1(C)C (stereo unspecified),98.3*,35.5,-1.4,-1.0,-0.2,-0.1,85.9*,
COc1ccc(CC(=O)OCC(=O)NC2CCCC(C)C2C)cc1 (stereo unspecified),-1.3,nt,-2.8,-0.8,0.6,0.6,nt,
Cc1ccc(S(=O)(=O)NC(=O)c2cc(C)n(-c3ccc(N(C)C)cc3)c2C)cc1,84.6*,11.1,1.1,1.9,4.2,-0.2,91.0*,
CNC(=S)Nc1ccc([N+](=O)[O-])c(C)c1,62.4*,-10.3,-2.4,-0.4,0.8,0.0,78.4*,
COc1ccc(C(=O)C2CCCN(Cc3cccn3-c3ccc(Cl)cn3)C2)c(OC)c1 (stereo unspecified),75.6*,21.1,-1.8,-2.1,-2.2,1.1,98.6*,
SMILES,MPTP inh,CHOP inh,UPR XBP1 act,UPR CHOP act,NR3A LBD binder,aDG glyco up,MPTP counter,others
CCOC(=O)C1=CN(Cc2ccco2)S(=O)(=O)N(C)C1c1ccc2ccccc2c1 (stereo unspecified),-1.5,nt,-2.9,1.1,-1.1,0.1,nt,
Cc1cccc(/N=C/c2sc3ccccc3c2O)n1,12.0,13.8,1.7,0.5,0.0,0.0,nt,
Cc1ccc(NC(=O)C2CCN(S(=O)(=O)c3ccc4c(c3)NC(=O)C(C)S4)CC2)cc1Cl (stereo unspecified),96.3*,nt,0.3,3.8,10.1*,5.0,97.3*,
Cc1c(C(=O)Nc2ccc(S(=O)(=O)Nc3ncccn3)cc2)oc2ccccc12,-0.5,nt,-0.3,0.6,-1.8,-0.2,nt,
N#Cc1ccccc1Cn1c(=O)n(Cc2ccc(C(=O)NCc3ccco3)cc2)c(=O)c2sccc21,0.5,5.5,-2.2,1.7,-1.2,0.0,nt,
O=c1[nH]c(-c2ccccc2)ncc1Oc1ccccc1,0.4,nt,1.7,-1.5,-0.6,2.3,nt,
COc1ccc(C(C)=O)c(OCC(=O)NCCC2=CCCCC2)c1,0.6,nt,nt,nt,nt,-0.2,nt,
Nc1ccccc1N=Cc1ccc(-c2cccc(Cl)c2)o1,67.1*,-3.7,2.5,5.8,21.6*,0.5,65.9*,
Cc1cc(C)nc(Nc2n[nH]c(-c3ccc(N)cc3)n2)n1,-0.9,-16.6,0.7,-0.8,-3.3,-0.4,nt,
COC(=O)C1=NN(C(=O)c2cccc(Br)c2)C(O)(c2ccc(Cl)cc2)C1 (stereo unspecified),66.6*,4.1,0.3,0.0,0.7,-0.8,73.2*,
CCN(C(=O)COC(=O)c1ccc2ccccc2n1)c1c(N)n(Cc2ccccc2)c(=O)[nH]c1=O,-0.7,nt,1.2,-1.0,1.6,-0.3,nt,
Cc1ccc(Cl)cc1NC(=S)NCc1cccn1C,64.2*,3.4,1.3,-0.3,-0.2,-0.2,47.2*,
COC(=O)c1ccc(NC(=S)NC2CCc3ccccc32)cc1 (stereo unspecified),80.0*,21.8,-3.3,-2.2,8.0,0.4,81.3*,
CC1CCCC(NC(=S)Nc2cccc(S(=O)(=O)N(C)C)c2)C1C (stereo unspecified),72.8*,24.7,-2.7,0.7,-0.7,-0.7,92.0*,
CC(C)n1cc(CN2CCC(C(=O)Nc3ccc(Oc4ccccc4F)cc3)CC2)cn1,82.9*,nt,-3.3,-2.6,0.8,1.0,14.4,MPTP abs DR=4.62*;MPTP counter DR=25.6*
CO[C@@]12[C@@H]3N[C@@H]3CN1C1=C(C(=O)C(N)=C(C)C1=O)[C@@H]2COC(N)=O,-0.6,nt,nt,nt,-0.1,-0.1,nt,
